Shown are actives, neighbours in structure and some others; about 1.5% of the full set was active somewhere.
T cell HTS: modulates CD8 T cell binding to vesicles; AID 2052; 330,000 compounds, 0.068% hits; response (vesicle binding), % at 7 µM; 2C CD8+ T cell-vesicle binding, flow cytometry; hits give low values;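 active = response, share of CD8 T cells binding vesicles, and their 90th percentile fluorescence all below set limits, cut at about 80% in these data, passing the limit was not always enough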;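 also: values below 100% mean blocked vesicle binding to the CD8+ T cells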
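Assay system – 2C mouse CD8+ T cells · Also added – QL9-loaded Drosophila micro-vesicles · Timing – Cell–vesicle co-incubation 1.5 h at 37 °C, staining 20 min on ice · Signal – flow cytometry of vesicle-bound cells · Measure – percent CD8+ FL2 mean versus row control · Controls – Peptide-free naked vesicles (low) and QL9 vesicles with 0.7% DMSO vehicle (high)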
VLA-4 inh: inhibition in a human VLA-4 binding assay. P13612. VLA-4 expressing cells, ligand binding flow cytometry. inhibition, % (about 7 µM as worked out from the volumes in the protocol). 330,000 compounds, 0.2% hits. AID 2557; in the data active = inhibition above about 50%
CHT block: human CHT choline transport inhibition; Q9GZV3; CHT-expressing cells, membrane potential dye, choline response; hits give low values; B-score at 10 µM; 310,000 compounds, 0.86% hits;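 active = B-score over 3 SD under the library average, and starting fluorescence ratio not unusually high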;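 also: choline stimulus applied at its EC90 after an EC20 pre-addition; B-score computed on integrated fluorescence ratio after choline addition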
Target sequence (Q9GZV3 whole entry, looked up): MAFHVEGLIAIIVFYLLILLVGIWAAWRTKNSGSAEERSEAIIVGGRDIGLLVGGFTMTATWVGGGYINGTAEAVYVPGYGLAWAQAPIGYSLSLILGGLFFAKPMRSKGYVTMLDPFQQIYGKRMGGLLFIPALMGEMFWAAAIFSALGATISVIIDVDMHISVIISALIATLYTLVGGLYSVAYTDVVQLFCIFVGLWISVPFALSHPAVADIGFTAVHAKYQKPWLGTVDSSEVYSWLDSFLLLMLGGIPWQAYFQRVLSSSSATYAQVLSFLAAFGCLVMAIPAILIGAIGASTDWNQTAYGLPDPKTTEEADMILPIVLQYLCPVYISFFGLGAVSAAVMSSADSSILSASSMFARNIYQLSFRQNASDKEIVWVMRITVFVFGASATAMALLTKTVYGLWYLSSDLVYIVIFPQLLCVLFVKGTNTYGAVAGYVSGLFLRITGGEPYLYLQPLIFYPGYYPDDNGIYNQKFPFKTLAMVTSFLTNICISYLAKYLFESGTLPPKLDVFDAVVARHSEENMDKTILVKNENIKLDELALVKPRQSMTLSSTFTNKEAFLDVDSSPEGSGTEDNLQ
CHT allo act: allosteric activators of human choline transporter CHT; B-score at 10 µM; CHT-expressing cells, membrane potential dye, choline EC20; hits give high values; LV-AA mutant CHT in HEK293 cells; AID 488977; 310,000 compounds, 0.49% hits;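 active = initial fluorescence not abnormally high and integrated response B-score, plate-corrected, over 3 SD above library mean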
CHT inh conf: confirmation of human choline transporter CHT inhibitors | shares compounds with CHT block | CHT-expressing cells, choline membrane potential dye; LV-to-AA substituted CHT, HEK293 cells | CHT activity remaining % of control (hits give low values), % at 10 µM | 2,400 compounds, 70% hits | AID 493221;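 active = choline transporter activity left, mean of duplicates at 10 µM, below buffer-only control mean minus 3 SD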;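 also: depolarization triggered by choline at its EC90 following an EC20 pre-addition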
HEK293 CHT ctr: activity in parental HEK293 cells lacking CHT; shares compounds with CHT block; membrane potential dye, choline response; active = decrease or increase beyond buffer ±3SD; membrane potential ratio readout (active if shifted either direction beyond buffer ±3SD; no single direction) at 10 µM; 2,400 compounds, 4% hits; AID 493222;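 also: parental cells lack the transporter so any hit is non-specific; ratio is peak minus trough fluorescence over baseline after EC90 choline challenge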
Hits are given with their value; - = inactive; . = not tested or not shown.

SMILES | T cell HTS | VLA-4 inh | CHT block | CHT allo act | CHT inh conf | HEK293 CHT ctr
CCOc1ccccc1C(=O)NC(C(=O)OCC(=O)Nc1nnc(-c2ccccc2)o1)C(C)C (centres undefined) | - | - | -5.7 | - | - | -
Cc1noc(NS(=O)(=O)c2ccc(NC(=O)COc3ccc(Cl)cc3Cl)cc2)c1C | - | - | -6.41 | - | 38.7% | -
CCCNC(=O)N1CCCC(C(=O)c2cccc(Cl)c2)C1 (centres undefined) | - | - | -5.2 | - | 60% | -
COc1ccc(C(CNC(=O)c2cc(S(=O)(=O)NCc3ccccc3)ccc2C)N2CCOCC2)cc1 (centres undefined) | - | - | -10 | - | 18.6% | -
O=C(O)c1ccc2c(c1)N(Cc1ccc(F)cc1)C(=O)c1ccccc1S2 | - | - | -5.2 | - | 64% | -
Cn1nc(C(=O)NCc2cccs2)c2ccccc2c1=O | - | - | - | - | . | .
Cc1ccc(NC(=O)N2CCCC(c3nc(-c4ccc(F)cc4)no3)C2)cc1 (centres undefined) | - | - | - | - | . | .
COc1ccc(S(=O)(=O)N2CCCC2)cc1C(=O)N1CCCCC1 | - | - | - | - | . | .
CC(/C=C1\SC(=S)N(NC(=O)c2ccncc2)C1=O)=C\c1ccccc1 | - | - | -6.49 | - | 15.4% | -
Cc1ccc(S(=O)(=O)N2CCC(C(=O)OC(C)C(=O)NC3CCCCC3C)CC2)cc1C (centres undefined) | - | - | . | . | . | .
S=c1[nH]ncn2c1cc1oc3ccccc3c12 | - | - | - | - | . | .
CCN(CC)S(=O)(=O)c1ccc2c(c1)c(=O)c(C(=O)NCc1ccco1)cn2C | - | - | - | - | . | .
COc1ccccc1/C=C1\SC(=O)N(CC(=O)NCCCn2ccnc2)C1=O | - | - | -7.1 | - | 69% | -
C=CCSc1nnc(-c2ccncc2)n1-c1ccc(OCC)cc1 | - | - | -5.5 | - | 59% | -8.4
Cc1cc(NS(=O)(=O)c2ccc(NC(=O)COc3c(C)cc(Br)cc3C)cc2)no1 | - | - | -6.01 | - | 34.3% | -
CCc1ccc(CN(C)C(=O)CCc2nnc(CCc3ccccc3OC)o2)nc1 | - | - | - | - | . | .
Cn1c(=O)c2c(ncn2CC(=O)OCC(=O)Nc2ccc(F)cc2F)n(C)c1=O | - | - | . | . | . | .
Cc1ccc(OS(=O)(=O)c2c(C)nn(C)c2Cl)c(C)c1 | - | - | - | - | . | .
CCc1ccc(-n2c(SCc3c(C)noc3C)nnc2-c2ccncc2)cc1 | - | - | -5.1 | - | - | -
CCn1cc(C(=O)NCCCN2CCCC(C)C2)c(=O)c2cc(S(=O)(=O)N3CCc4ccccc4C3)ccc21 (centres undefined) | - | - | -15.7 | - | 20.3% | 3.61
COc1ccc2c(c1)c1ncn(CCN3CCCCC3)c(=O)c1n2C | - | - | - | - | . | .
Oc1c(Br)cc(Br)cc1C=NCc1ccccc1 | - | - | -9.85 | - | 42.4% | -
CCc1cccc(CC)c1NC(=O)c1cccc(S(=O)(=O)N2CCN(C)CC2)c1 | - | - | -5.8 | - | 39% | -
Nc1c2ccccc2nc2ccccc12 | - | - | - | - | . | .
C=CCOc1ccc2ccccc2c1CNCCCN1CCOCC1 | - | - | - | - | . | .
SMILES | T cell HTS | VLA-4 inh | CHT block | CHT allo act | CHT inh conf | HEK293 CHT ctr
Cc1ccc(-c2csc(NC(=O)c3ccccc3F)c2C(=O)O)cc1 | - | - | -5.1 | - | 45% | -
Oc1c(Br)cc(Br)cc1/C=N/c1nc2c(s1)CCCC2 | - | - | -12 | - | 57.0% | -
O=C(CCN1C(=O)/C(=C/c2ccccc2Cl)SC1=S)NCCc1ccc(O)cc1 | - | - | - | - | . | .
Cc1ccc(-c2cc(C(=O)Nc3ccccc3C)c3ccccc3n2)o1 | - | - | - | - | . | .
Cc1sc2ncn(CC(=O)Nc3cccc(S(N)(=O)=O)c3)c(=O)c2c1-c1ccccc1 | - | - | - | - | . | .
CCN(CC)c1ccc(N2C(=NC(=O)C3CC3)SC3CS(=O)(=O)CC32)cc1 (centres undefined) | - | - | - | - | . | .
C/C(Cl)=C\Cn1c(O)c(N=O)c2ccccc21 | - | - | -7.1 | - | 51% | -
CCN1CCc2c(OCC(=O)N3CCCCC3)cccc2C1=O | - | - | - | - | . | .
COc1ccc(N2CCN(S(=O)(=O)c3cn(C)c(=O)n(C)c3=O)CC2)cc1 | - | - | -5.3 | - | - | -
CC(C)Cn1c(N)c(C(=O)CSc2ccccc2)c(=O)n(C)c1=O | - | - | - | - | . | .
COC(=O)COc1ccc(S(=O)(=O)N2CCN(c3ccccc3F)CC2)cc1 | - | - | -5.2 | - | - | -
O=C(NCc1ccc2c(c1)OCO2)c1ccc(COc2cc(Cl)ccc2Cl)o1 | - | - | -5.12 | - | - | -
CC(C)[C@H](NC(=O)c1ccccc1F)C(=O)NCc1ccc(S(N)(=O)=O)cc1 | - | - | - | - | . | .
COc1ccc(C(=O)NCCCSC)cc1OC1CCN(C(C)C)CC1 | - | - | -9.06 | - | 18.0% | -
CCN(CC)c1ccc([C@H]2[C@@H]3CCCC[C@]3(O)CCN2CC(=O)NCc2ccco2)cc1 | - | - | - | - | . | .
COc1cc(SC)ccc1C(=O)Nc1ncc(C)s1 | - | - | - | - | . | .
Nn1c(COc2ccccc2F)nnc1SCC(=O)NC1CCS(=O)(=O)C1 (centres undefined) | - | - | - | - | . | .
CC(C)(C)OC(=O)C[C@H]1C/C=C\C[C@H](CC(=O)N[C@H](CO)Cc2ccccc2)C(=O)N[C@@H](Cc2ccccc2)COC1=O | - | - | . | . | . | .
CCCNC(=O)COCc1cc(-c2ccc3c(c2)OCO3)on1 | - | - | - | - | . | .
Nc1ccccc1C(=O)NC1CCCNC1=O (centres undefined) | - | - | -16 | - | - | -
Cc1ccc(NC(=O)CCCSc2ccccc2)cc1S(=O)(=O)N1CCOCC1 | - | - | - | - | . | .
CC(C)C(NC(=O)c1ccc(F)cc1)C(=O)NCC1CCCO1 (centres undefined) | - | - | - | - | . | .
O=C(CSc1nnc(-c2ccncc2)n1Cc1ccco1)c1ccc(Cl)cc1 | - | - | -5.83 | - | 70.5% | -
CC(C)C(NC(=O)c1ccccc1Br)c1ccccc1 (centres undefined) | - | - | -5.32 | - | - | -
O=C(Nc1ccccc1)N1CCCC(c2nc(-c3ccc(F)cc3)no2)C1 (centres undefined) | - | - | -5.9 | - | - | -
CCCc1cc(=O)[nH]c(SCc2nc3ccccc3s2)n1 | - | - | -5 | - | 66% | -
NC(=O)NC(CC(=O)N1CCc2ccccc2C1)c1ccc(Cl)cc1 (centres undefined) | - | - | - | - | . | .
